Assay results: paper PMC3240942 (Molecular cell, 2011)
Values belong to the molecule of their own block, whether it stands above or below them. Where no end group is shown, it is not given here.

Key:
[1] = test system: ESA-deacetylase core interaction; test: Competition of the ESA-deacetylase core interaction; type: binding, mouse; conditions: competing GPDR-ESA peptide (Figure S2E) or 2 μg GST-LZ (N=5)
Summary of the method: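 Biotinylated ESA peptide (100 μl at 300 nmole/ml) bound to 1 ml streptavidin agarose for 1 hr at room temperature, washed with PBS, and resuspended in PBS/1% Triton X-100 with protease inhibitors. 30 μl beads incubated 2 hrs at room temperature with deacetylase core and competitor. Biotin-only beads as negative control. Bound core quantified by immunoblot, N=5, mean ± s.e.m.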

Sirt1 [2] = target: T1, Sirt1 (Mus musculus, UniProt Q923E4); test: Sirt1 deacetylase activity against Ac-p53, peptide added in trans; type: biochemical; conditions: Figure S2G
T1 sequence (Q923E4 1-737): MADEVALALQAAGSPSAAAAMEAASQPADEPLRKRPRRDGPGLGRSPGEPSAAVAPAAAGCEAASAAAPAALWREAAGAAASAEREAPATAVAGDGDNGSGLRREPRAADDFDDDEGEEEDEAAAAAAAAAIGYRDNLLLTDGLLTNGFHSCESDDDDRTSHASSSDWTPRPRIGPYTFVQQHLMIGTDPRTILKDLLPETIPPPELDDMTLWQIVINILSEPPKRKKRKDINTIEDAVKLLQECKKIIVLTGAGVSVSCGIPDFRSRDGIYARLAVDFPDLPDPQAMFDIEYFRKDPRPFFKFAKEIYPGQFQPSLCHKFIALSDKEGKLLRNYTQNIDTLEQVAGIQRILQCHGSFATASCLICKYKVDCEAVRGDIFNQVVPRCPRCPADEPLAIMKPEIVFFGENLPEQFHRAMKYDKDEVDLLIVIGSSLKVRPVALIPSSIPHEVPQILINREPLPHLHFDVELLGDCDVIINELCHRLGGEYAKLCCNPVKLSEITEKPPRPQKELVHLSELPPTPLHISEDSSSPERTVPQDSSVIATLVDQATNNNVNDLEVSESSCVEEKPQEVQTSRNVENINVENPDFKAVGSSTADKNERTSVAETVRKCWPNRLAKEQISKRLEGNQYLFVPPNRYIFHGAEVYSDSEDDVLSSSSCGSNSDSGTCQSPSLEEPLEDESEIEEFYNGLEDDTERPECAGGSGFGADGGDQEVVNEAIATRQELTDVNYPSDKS

Sirt6 = test: Fluorometric Sirt6 deacetylase assay; type: biochemical; conditions: 150 μM peptide, CycLex SIRT6 fluorometric kit; N=4
Summary of the method: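 His-tagged Sirt6 was assayed with the CycLex SIRT6 fluorometric kit. Kit buffer was replaced by 50 mM HEPES pH 7.0, 1 mM DTT, 10 mM MgCl2, 200 mM NaCl plus protease/phosphatase inhibitors. WT or GPDR-mutant ESA peptide (150 μM) or no peptide was present. N=4; mean ± s.e.m.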

deacetylase core [3] = test: Pull-down of deacetylase core with immobilized GPDR-ESA peptide; type: binding, mouse; conditions: streptavidin pull-down, Figure S2E top
Summary of the method: (§1)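 Biotinylated peptide (mutant ESA or acetyl-H4) was bound to streptavidin agarose for 1 h at room temperature, washed, and held in PBS/1% Triton X-100. Beads (30 μl) took 2 μg GST-fused or His-tagged protein for 2 h at room temperature. Beads were washed with PBS/1% Triton/200 mM NaCl and eluted in β-ME SDS buffer at 95 °C for 10 min. Blots ran on 4–12% SDS-PAGE; biotin-only beads were the control.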

Sirt1 [4] = target: T1, Sirt1; test: Lineweaver-Burk kinetics of Sirt1; type: biochemical; conditions: against both Ac-H4 and NAD+; Lineweaver-Burk plot
Summary of the method: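 His-Sirt1 (2 μg) was pre-incubated 5 min at room temperature in HEPES pH 7.0 buffer with mutant ESA peptide at 0, 60, 120 or 240 μM. Ac-K16 H4 fluorogenic dipeptide was varied at 500 μM NAD+, or NAD+ was varied at 100 μM substrate. Reactions ran 25 min at 37 °C and were stopped with nicotinamide developer; ex 355/em 460 nm, no-NAD+ blank subtracted. Triplicates. Kis/Kii came from a double-reciprocal noncompetitive model fit, Km from the same analysis, kcat from a Michaelis–Menten fit.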

[5] = test system: Lys 382 acetylated-p53 (Ac-p53); test: Deacetylation of Lys 382 acetylated-p53 by recombinant WT/mutant Sirt1; type: biochemical, mouse Sirt1; conditions: recombinant Sirt1 2 μg, acetylated GST-p53 0.2 μg, 0.5 mM NAD+, pH 7.0, 37 °C; immunoblot
Summary of the method: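 Recombinant His-tagged WT or C-terminally truncated/point-mutant mouse Sirt1 (2 μg) incubated with acetylated GST-p53 (0.2 μg) and 0.5 mM NAD+ in 50 mM HEPES pH 7.0, 1 mM DTT, 10 mM MgCl2, 200 mM NaCl plus protease/phosphatase inhibitors. Reactions ran at 37 °C for indicated times and were stopped with SDS sample buffer. Read-out: immunoblot with acetyl-K382 p53 antibody; loading checked by Coomassie, Ponceau S or Western blot.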

[3H]Ac-histone H4 = [3H]Ac-histone H4 deacetylation, O-[3H]acetyl-ADP-ribose scintillation counting; type: biochemical; conditions: [3H]Ac-histone H4 substrate; N=4; "almost"
Summary of the method: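 WT or mutant recombinant Sirt1 (including ΔESA, G644P, D650R, G644P/D650R) was reacted with [3H]acetyl-histone H4. Activity was quantified by scintillation counting of released O-[3H]acetyl-ADP-ribose. N=4; mean ± s.e.m.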

deacetylase core [6] = test: GST pull-down of deacetylase core with GST-LZ or GST-ESA; type: binding, mouse; conditions: GST pull-down, GST-LZ vs GST-ESA
Summary of the method: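 His-tagged deacetylase core (a.a. 184-510) incubated with GST, GST-ESA or GST-LZ (DBC1 LZ, a.a. 243-264), 2 μg of each. Unbound protein washed off on micro-spin columns with PBS/1% Triton X-100/200 mM NaCl. Elution in SDS buffer with β-ME at 95 °C for 10 min; 4–12% gradient SDS-PAGE and Western blot for bound core and GST fusions.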

Sirt1 [7] = target: T1, Sirt1; test: Sirt1 deacetylase activity in presence of GST-LZ; type: biochemical; conditions: compared to GST alone, Figure S3B
[8] = target: T2, Sirt1 deacetylase core (Core, a.a. 184-510) (mouse, UniProt Q923E4 184-510); test: pull-down
T2 sequence (looked up): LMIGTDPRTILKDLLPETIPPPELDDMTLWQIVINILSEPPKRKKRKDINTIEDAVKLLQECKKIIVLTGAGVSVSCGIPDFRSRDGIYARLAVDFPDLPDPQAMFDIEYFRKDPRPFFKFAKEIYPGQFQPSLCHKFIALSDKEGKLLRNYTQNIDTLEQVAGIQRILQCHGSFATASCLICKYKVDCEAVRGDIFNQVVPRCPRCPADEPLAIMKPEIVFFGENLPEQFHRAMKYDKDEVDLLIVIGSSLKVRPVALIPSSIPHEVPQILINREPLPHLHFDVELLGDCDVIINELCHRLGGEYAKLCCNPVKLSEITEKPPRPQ

native Ac-histone H3 = test: Deacetylation of native Ac-histone H3 by recombinant Sirt1; type: biochemical
Ac-H3 = test: Interaction of Sirt1 with Ac-H3 purified from Hela cells; type: binding; conditions: Figure S3A
[9] = test system: p53 target genes p21, PUMA and Bim; test: Expression of p53 target genes in H1299 cells; type: cell-based; conditions: co-expressed p53
Summary of the method: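 H1299 cells transiently co-transfected with a p53 expression vector and a WT or ΔESA Sirt1 expression vector; empty vector as control. Levels of the p53-activated genes p21, PUMA and Bim were then visualized.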

p53 = test: Deacetylation of p53 in transfected H1299 cells; type: cell-based; conditions: co-transfected with p53
Summary of the method: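 H1299 cells were transiently co-transfected with a p53 vector and a WT or ΔESA Sirt1 vector; empty vector was the negative control. Acetylated p53 was detected by immunoblot with an acetyl-K382-specific antibody.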

Ac-H4 = test: Interaction of Sirt1 with Ac-H4 purified from Hela cells; type: binding; conditions: Figure S3A
GST-Ac-p53 = test: Pull-down of Sirt1 / core fragments with GST-Ac-p53; type: binding; conditions: in vitro pull-down
Summary of the method: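 In vitro pull-downs with GST-Ac-p53 or GST alone as negative control. Recombinant Flag-tagged full-length or ΔESA (a.a. 631-655 deleted) Sirt1 pulled down with anti-Flag, bound GST-Ac-p53 detected by GST immunoblot, and Sirt1 shown by Coomassie. Alternatively, core (a.a. 184-510) or Core-ESA with GST-Ac-p53 (2 μg each) in GST pull-down, bound core detected by Sirt1 immunoblot.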

Flag-p65 (NF-κB) = test: Co-immunoprecipitation of Sirt1 with Flag-p65 in Hela cells; type: cell-based; conditions: V5-tagged Sirt1
Summary of the method: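 Transient co-transfection of HeLa cells with Flag-NF-κB p65 plus V5-tagged full-length or ΔESA Sirt1. p65 was pulled down with anti-Flag, and bound Sirt1 was detected by anti-V5 immunoblot alongside input levels.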

[10] = Pull-down of GST fusion proteins with immobilized GPDR-ESA peptide; type: binding; conditions: Figure S2F
Summary of the method: as §1

effect on Sirt6 activity (Sirt6): had no effect on Sirt6 activity
binding to deacetylase core (deacetylase core [3]): also bound to the deacetylase core
mode of inhibition (Sirt1 [4]): noncompetitive inhibitor
Molecule: GPDR-ESA peptide: ESA peptide containing a mutation of two residues, G644P and D650R (GPDR) (QYLFVPPNRYIFHPAEVYSRSEDDV; also: biotinylated, position not given here)
inhibition of ESA-deacetylase core interaction [1]: ESA-deacetylase core interaction was inhibited
inhibition of Sirt1 activity against Ac-p53 (Sirt1 [2]): also inhibited Sirt1 activity against Ac-p53

Molecule: GPDR: Sirt1 with a double mutation G644P and D650R
deacetylase activity against Ac-p53 [5]: very little deacetylase activity
fold reduction of Sirt1 activity ([3H]Ac-histone H4): ~10 fold

Molecule: GST-LZ: LZ domain of DBC1 (a.a. 243-264) fused to GST (LQRRYRSLLVPSDFLSVHLSWL; also: fused to GST, end not given here)
inhibition of ESA-deacetylase core interaction [1]: prevented the ESA-deacetylase core interaction
relative strength of interaction with deacetylase core (deacetylase core [6]): stronger than the ESA-deacetylase core interaction
reduction of Sirt1 deacetylase activity (Sirt1 [7]): significantly reduced Sirt1 deacetylase activity

binding result [8]: binds
B1: GST-ESA (ESA fused to GST) (domain or fragment, mouse, UniProt Q923E4 631-655, looked up)
chain: QYLFVPPNRYIFHGAEVYSDSEDDV

B2: ΔESA Sirt1: Sirt1 with the 25 a.a. ESA region (a.a. 631-655) deleted (protein)
chain: MADEVALALQAAGSPSAAAAMEAASQPADEPLRKRPRRDGPGLGRSPGEPSAAVAPAAAGCEAASAAAPAALWREAAGAAASAEREAPATAVAGDGDNGSGLRREPRAADDFDDDEGEEEDEAAAAAAAAAIGYRDNLLLTDGLLTNGFHSCESDDDDRTSHASSSDWTPRPRIGPYTFVQQHLMIGTDPRTILKDLLPETIPPPELDDMTLWQIVINILSEPPKRKKRKDINTIEDAVKLLQECKKIIVLTGAGVSVSCGIPDFRSRDGIYARLAVDFPDLPDPQAMFDIEYFRKDPRPFFKFAKEIYPGQFQPSLCHKFIALSDKEGKLLRNYTQNIDTLEQVAGIQRILQCHGSFATASCLICKYKVDCEAVRGDIFNQVVPRCPRCPADEPLAIMKPEIVFFGENLPEQFHRAMKYDKDEVDLLIVIGSSLKVRPVALIPSSIPHEVPQILINREPLPHLHFDVELLGDCDVIINELCHRLGGEYAKLCCNPVKLSEITEKPPRPQKELVHLSELPPTPLHISEDSSSPERTVPQDSSVIATLVDQATNNNVNDLEVSESSCVEEKPQEVQTSRNVENINVENPDFKAVGSSTADKNERTSVAETVRKCWPNRLAKEQISKRLEGNLSSSSCGSNSDSGTCQSPSLEEPLEDESEIEEFYNGLEDDTERPECAGGSGFGADGGDQEVVNEAIATRQELTDVNYPSDKS
modifications: left off: V5, end not stated, kept
deacetylase activity against native Ac-histone H3 (native Ac-histone H3): did not have any deacetylase activity
interaction with Ac-H3 (Ac-H3): significantly weakened the interaction
suppression of p53 target gene expression [9]: failed to suppress the expression of p53 target genes
deacetylation of p53 in vivo (p53): WT Sirt1, but not ΔESA Sirt1, was able to deacetylate p53
interaction with Ac-H4 (Ac-H4): significantly weakened the interaction
binding to GST-Ac-p53 (GST-Ac-p53): bound poorly to GST-Ac-p53 compared to full-length Sirt1
deacetylase activity against Ac-p53 [5]: did not have any deacetylase activity
co-immunoprecipitation with Flag-p65 (Flag-p65 (NF-κB)): did so very poorly

binding to immobilized GPDR-ESA peptide [10]: bound to the GPDR-ESA peptide
B3: GST-Sirtuin domain: GST fused to Sirtuin domain (a.a. 236-490) (protein)
chain: EDAVKLLQECKKIIVLTGAGVSVSCGIPDFRSRDGIYARLAVDFPDLPDPQAMFDIEYFRKDPRPFFKFAKEIYPGQFQPSLCHKFIALSDKEGKLLRNYTQNIDTLEQVAGIQRILQCHGSFATASCLICKYKVDCEAVRGDIFNQVVPRCPRCPADEPLAIMKPEIVFFGENLPEQFHRAMKYDKDEVDLLIVIGSSLKVRPVALIPSSIPHEVPQILINREPLPHLHFDVELLGDCDVIINELCHRLGGEYA
modifications: left off: GST, end not stated, kept
